Experimental data from different studies.
Lines come from different studies, so protocols differ.

Nc1ccc(-c2nsc(=O)o2)cc1 — kinact/KI (Proteasome Macropain subunit MB1 (PSMB5, Homo sapiens, UniProt P28074); enzyme activity; inhibitor): 8.6 M⁻¹ s⁻¹
O=C(Nc1cccnn1)N1CCN([C@@H]2CCOc3cc(C(F)(F)F)ccc32)CC1 — inhibition (Neuropeptide Y receptor type 1 (NPY1R, Homo sapiens, UniProt P25929); cell-free assay; 20 µM): -5%
Nc1ncc(-c2nc(N3CCOCC3)nc(N3CCOCC3)n2)c(C(F)F)n1 — remaining binding (Epidermal growth factor receptor (EGFR, Homo sapiens, UniProt P00533, G719C); cell-free assay; competition with immobilised ligand; 10 µM): 56%
C#Cc1n[nH]c2c(-c3cn([C@@H](C)c4ccccn4)c(=O)[nH]c3=O)cc(F)cc12 — inhibition (Serine/threonine-protein kinase B-raf (BRAF, Homo sapiens, UniProt P15056); enzyme activity; inhibitor; 0.1 µM): -0.3%
CCN(CC)CCCC[C@H](NC(=O)[C@H](CC(C)C)NC(=O)[C@H](C)NC(=O)[C@H](Cc1ccccc1)NC(=O)c1ccc(C(C)(C)C)cc1)C(=O)N[C@@H](CO)C(=O)OC — ΔTm (Nucleosome-remodeling factor subunit BPTF (BPTF, Homo sapiens, UniProt Q12830); thermal stability; DSF; 25 µM): 0 °C
Cn1cc(-c2cc(F)cc(N3CCn4c(cc5c4CCCC5)C3=O)c2CO)cc(Nc2ccc(N3CCN(C4COC4)CC3)cn2)c1=O — inhibition (Muscle, skeletal receptor tyrosine-protein kinase (MUSK, Homo sapiens, UniProt O15146); enzyme activity; inhibitor; 0.1 µM): 17%
COc1ncccc1-c1cnn2ccc(N3CCN(C(=O)OC(C)C)CC3)nc12 — remaining binding (Ribosomal protein S6 kinase alpha-2, C-terminal kinase domain (RPS6KA2, Homo sapiens, UniProt Q15349); binding; competition with immobilised ligand; 1 µM): 83%
CC[C@H](C)[C@H](NC(=O)[C@H](CO)NC(=O)[C@@H](N)CCCCN)C(=O)N[C@H](C(=O)N[C@@H](CC(N)=O)C(=O)N[C@@H](Cc1ccccc1)C(=O)N[C@@H](CCC(=O)O)C(=O)N[C@@H](CCCCN)C(=O)N[C@@H](CC(C)C)C(=O)O)[C@@H](C)CC — Km (Endoplasmic reticulum aminopeptidase 2 (ERAP2, Homo sapiens, UniProt Q6P179); enzyme activity; substrate; mass spectrometry): 12.3 µM
Cc1nn(C)cc1-c1nc2c(N3CCN(Cc4ccc(Cl)cc4)CC3)c(Cl)cnc2[nH]1 — remaining binding (Serine/threonine-protein kinase Nek5 (NEK5, Homo sapiens, UniProt Q6P3R8); binding; competition with immobilised ligand; 1 µM): 23%
CCN1CCN(Cc2ccc(C(=O)Nc3ccc(C)c(Oc4ccc5c(c4)CC(=O)N5)c3)cc2C(F)(F)F)CC1 — remaining binding (Serine/threonine-protein kinase PRP4 homolog (PRPF4B, Homo sapiens, UniProt Q13523); binding; competition with immobilised ligand; 1 µM): 100%
Cn1cc(-c2cccc(N3CCc4c(sc5c4CC(C)(C)C5)C3=O)c2CO)cc(Nc2ccncn2)c1=O — inhibition (PAS domain-containing serine/threonine-protein kinase (PASK, Homo sapiens, UniProt Q96RG2); enzyme activity; inhibitor; 1 µM): 21%
